One compound from ChEMBL document CHEMBL2396655, “Design, synthesis, and biological evaluation of (E)-N-aryl-2-arylethenesulfonamide analogues as potent and orally bioavailable microtubule-targeted anticancer agents” (J Med Chem, 2013) can be followed below.

The source made the active and inactive calls. The calls are words filed in the database; no cut-off is given here.

Data set [1] deals with DU-145. Description: Cell cycle arrest in human DU145 cells assessed as accumulation at subG1 phase at 0.005 to 0.02 uM after 24 hrs by propidium iodide staining-based FACS flow cytometric analysis. The data set is classed as functional. Summed up: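 DU145 cells were plated at 1.0×10⁶ per dish in DMEM/10% FBS and treated 24 h later with increasing concentrations. After 24 h, attached and floating cells were pooled and fixed in ice-cold 70% ethanol for at least 24 h. Cells were stained with propidium iodide (50 μg/mL) plus RNase A for 30 min at 37 °C, then read on a FACScan with cell-cycle modelling.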
(In general: In flow cytometry, cells or beads pass a laser one at a time.)

In data set [2] the test system is DU-145. The data set is described as follows: Mitotoic arrest in human DU145 cells assessed as presence of micronucleated cells at 25 nM after 24 hrs by FITC and propidium iodide staining-based confocal laser microscopic analysis. It counts as functional, cell-based. The essentials: (§1)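 DU145 cells grown on glass coverslips, exposed to 0.025 μM for 24 h, fixed in 4% paraformaldehyde, permeabilized in PBS with 10% FBS/0.1% Triton X-100, stained with FITC-conjugated anti-α-tubulin (DM1A, 1 h, 37 °C) and propidium iodide (1 μg/mL, 5 min), then imaged by confocal microscopy (60× objective, XYZ-sectioning); DMSO-treated cells as vehicle.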

For data set [3], the system named is Mus musculus. The data set is described as follows: AUC in ICR mouse at 5 mg/kg, po by LC-MS/MS analysis. Details: dose 5 mg/kg, route oral. The data set is classed as ADME, organism-based, Plasma. The note with it: in vivo. Summed up:
(§2)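 Male ICR mice, 6–8 weeks old, N=3 per group. Single 5 mg/kg dose in NMP:PEG300:water (1:4:5 v/v), given as IV bolus or oral gavage. Serial arterial blood was drawn through a carotid cannula at 2–360 min. Plasma was protein-precipitated with acetonitrile containing internal standard and assayed by LC/MS/MS. Parameters were derived by noncompartmental analysis.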

The nature of data set [4]: Cytotoxicity against human NAMALWA cells after 96 hrs by trypan blue exclusion assay. The data set is classed as functional. Conditions: NAMALVA. Summed up:
(§3)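 Cells were grown in DMEM or RPMI with 10% FBS and plated at 2.5×10⁴ cells/well in 12-well dishes. Compounds were added 24 h later at various concentrations. After 96 h, viable cells were counted by trypan blue exclusion from duplicate wells. Results are the mean of two independent experiments.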

The subject of data set [5] is DU-145. The data set is described as follows: Mitotoic arrest in human DU145 cells assessed as complete loss of coordination in mitotic spindle assembly at 25 nM after 24 hrs by FITC and propidium iodide staining-based confocal laser microscopic analysis. The data set is classed as functional, cell-based. Summed up:
as §1

The test system of data set [6] is MDCK. Description: Apparent permeability from basolateral to apical side in MDCK cells expressing MDR-1 at 10 uM after 90 mins by LC-MS/MS analysis. The data set is classed as ADME, cell-based, Canis lupus familiaris. Conditions: dog, 1.5 h. Summed up: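 MDCK-MDR1 (Pgp-expressing) monolayers were used 3–4 days post-seeding, only if TEER exceeded 1000 Ω·cm² before and after the run. Compound starting concentration was 10 μM. Transport was measured A→B and B→A over 90 min and quantified by LC/MS/MS. Apparent permeabilities gave the efflux ratio.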

For a further data set, the system named is 2008. Description: Resistance factor, ratio of GI50 for paclitaxel-resistant human 2008/17/4 cells to GI50 for human 2008 cells. The data set is classed as functional.
Data set [7] concerns Liver. Description: Metabolic stability in human liver S9 fraction assessed as compound remaining at 10 uM after 1 hr by LC-MS/MS analysis. The note with it: s9, 1 h. It counts as ADME, subcellular. The essentials: (§4)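 Compound at 10 μM was incubated with rat, dog or human liver S9 fraction (1 mg/mL) for 0, 30 and 60 min. Parent remaining at 1 h was quantified by LC-MS/MS.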

The subject of data set [8] is Mus musculus. The data set is described as follows: AUC in ICR mouse at 5 mg/kg, iv by LC-MS/MS analysis. It counts as ADME, organism-based, Plasma. Details: dose 5 mg/kg, route intravenous. The note with it: in vivo. Summed up:
as §2

Another data set concerns MIA PaCa-2. The data set is described as follows: Antitumor activity against human MIAPaCa2 cells assessed as inhibition of anchorage-independent growth after 3 weeks by NBT staining-based soft agar assay. The data set is classed as functional, cell-based. The essentials: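 MIA-PaCa-2 cells (1.0×10⁵) in growth medium with compound were mixed into 0.4% Noble top agar over a 0.8% bottom layer. Each concentration was plated in triplicate. Plates were incubated 3 weeks at 37 °C, 5% CO₂, then stained with 0.05% nitroblue tetrazolium for 48 h and photographed.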

The next data set concerns Plasma. Description: Plasma protein binding in human at 10 to 50 uM by equilibrium dialysis. The data set is classed as ADME, cell-free. Background: In equilibrium dialysis only unbound substance equilibrates across the membrane.
Another data set is filed under the species Bos taurus. Description: Inhibition of bovine brain tubulin assessed as destabilization of microtubule polymerization at 10 uM over 40 mins by spectrophotometric analysis. The essentials: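 Purified bovine brain tubulin was incubated at 37 °C with 10 μM compound, DMSO or reference agents. Polymerization was followed as rising absorbance at 340 nm over 40 min. Data are representative of three independent experiments.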

Data set [9] has as its system DU-145. The data set is described as follows: Cytotoxicity against human DU145 cells after 96 hrs by trypan blue exclusion assay. The data set is classed as functional, cell-based. The essentials: as §3
The subject of a further data set is CCRF-CEM. The data set is described as follows: Resistance factor, ratio of GI50 for multidrug-resistant human CEM/C2 cells to GI50 for human CEM cells. The data set is classed as functional.
Data set [10] in a line: Cytotoxicity against human U87 cells after 96 hrs by sulforhodamine B assay. The data set is classed as functional, cell-based, U-87MG ATCC. The note with it: U-87 MG. (In general: The SRB assay estimates cell density from bound dye.)
A further data set has as its system BT-20. Description: Antitumor activity against human BT20 cells xenografted in NCR-nu/nu mouse assessed as reduction in tumor volume at 20 mg/kg, ip treated 3 times a week for 2 weeks measured on alternate days for 14 days. It counts as functional, organism-based. Details: dose 20 mg/kg. The essentials:
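Female athymic NCr-nu/nu mice were implanted subcutaneously in the hind leg with 0.5–1.0×10⁷ BT20 cells. Mice were paired once tumours reached about 100–150 mm³ (vehicle N=7, treated N=8). Dosing was 20 mg/kg IP in DMSO (0.1 mL), 3×/week for 2 weeks. Calipers measured two dimensions; volume = L×S²×π/6. Body weight was recorded at each measurement.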

Data set [11] has as its system Mus musculus. Description: Oral bioavailability in ICR mouse at 5 mg/kg by LC-MS/MS analysis. The data set is classed as ADME, organism-based. The note with it: in vivo. Summed up: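 Male ICR mice, 6–8 weeks old (N=3 per group), with a carotid artery cannula implanted one day before dosing. Dosed at 5 mg/kg in NMP:PEG300:water (1:4:5) as an IV bolus or by oral gavage. Blood drawn at 2–360 min; plasma protein-precipitated with acetonitrile containing internal standard, assayed by LC/MS/MS; noncompartmental analysis.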

The subject of data set [12] is DU-145. Description: Mitotoic arrest in human DU145 cells assessed as complete depolymerization of microtubule cytoskeleton at 25 nM after 24 hrs by FITC and propidium iodide staining-based confocal laser microscopic analysis. It counts as functional, cell-based. Summed up: as §1
Another data set relates to A-431. The data set is described as follows: Cytotoxicity against human A431 cells after 96 hrs by trypan blue exclusion assay. Conditions: A-431, 96 h. The data set is classed as functional. Summed up: as §3
Data set [13] relates to Liver. The data set is described as follows: Metabolic stability in dog liver S9 fraction assessed as compound remaining at 10 uM after 1 hr by LC-MS/MS analysis. It counts as ADME, subcellular, Canis lupus familiaris. The note with it: s9, 1 h. The essentials:
as §4

For data set [14], the system named is Liver. The data set is described as follows: Metabolic stability in rat liver S9 fraction assessed as compound remaining at 10 uM after 1 hr by LC-MS/MS analysis. It counts as ADME, subcellular. The note with it: s9, 1 h. The essentials: as §4
The subject of data set [15] is DU-145. The data set is described as follows: Mitotoic arrest in human DU145 cells assessed as appearance of abnormal spindles at 25 nM after 24 hrs by FITC and propidium iodide staining-based confocal laser microscopic analysis. The data set is classed as functional, cell-based. Summed up:
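DU145 cells on glass coverslips were treated with 0.025 μM compound or DMSO for 24 h and fixed in 4% paraformaldehyde. After blocking and permeabilizing in PBS with 10% FBS and 0.1% Triton X-100, they were stained with FITC anti-α-tubulin (DM1A) for 1 h at 37 °C and with propidium iodide 1 μg/mL. Imaging was by confocal microscopy, 60× objective, as z-sections.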

For data set [16], the system named is MDCK. The data set is described as follows: Efflux ratio of permeability from basolateral to apical over apical to basolateral side in MDCK cells expressing MDR-1. Conditions: dog.

For `COc1cc(OC)c(/C=C/S(=O)(=O)Nc2ccc(OC)c(N)c2)c(OC)c1`, the result in the data set with DU-145 [1], in the data set with DU-145 [2], in the data set with DU-145 [5], with BT-20, in the data set with DU-145 [12] and in the data set on DU-145 [15] was Active. For the same compound, the AUC (commonly concentration integrated over time) in the data set with Mus musculus [3] was found to be 700 ng·h/mL; in the data set with Mus musculus [8] it was 2040 ng·h/mL. The GI50 (as a rule, the concentration giving 50% growth inhibition) in [4] is 8 nM; in the data set on A-431, 5 nM. The apparent permeability (Papp) (in general, a coefficient for how fast a substance crosses the barrier) in the data set with MDCK [6] worked out at 72 ×10⁻⁶ cm/s. Further, the RatioGI50 in the data set on 2008 and in the data set on CCRF-CEM was 1 each time. Also, the Stability with Liver [7] is recorded as 20%; with Liver [13], 57%; with Liver [14], 33%. Also, the inhibition entry in the data set on MIA PaCa-2 was “Dose-dependent effect”. This compound also gave a PPB with Plasma of 99.67%. For the same compound, the inhibition entry in the data set listed under Bos taurus was “Active”. Further, in the data set with DU-145 [9], the Activity entry is “Dose-dependent effect”. Further, the concentration for half-maximal inhibition (IC50) – broadly, the concentration that inhibits the measured activity by half – with DU-145 [9] (DU-145, 96 h) is 5 nM; in data set [10], 9 nM. The F with Mus musculus [11] came to 34%. In addition, the Ratio in the data set on MDCK [16] stood at 7.9.
